Tests used:
[1] = Synergistic cytotoxicity against mouse L5178 cells expressing human ABCB1 assessed as combination index at ED50 using 60:1 test compound to doxorubicin ratio after 48 hrs by MTT-based checkerboard microplate method; assay type: functional
In short: (§1)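 Checkerboard microplate combinations of compound with doxorubicin at constant molar ratios. 5 × 10^4 cells/well in McCoy's 5A, 48 h at 37°C, 5% CO2. MTT added to 0.5 mg/mL final for 4 h, SDS/HCl overnight, OD read at 540 and 630 nm. Combination indices derived per ratio for 50%, 75% and 90% growth inhibition by median-effect analysis.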

[2] = Synergistic cytotoxicity against mouse L5178 cells assessed as combination index at ED90 using 150:1 test compound to doxorubicin ratio after 48 hrs by MTT-based checkerboard microplate method; assay type: functional; in short: as §1
[3] = Synergistic cytotoxicity against mouse L5178 cells assessed as combination index at ED75 using 150:1 test compound to doxorubicin ratio after 48 hrs by MTT-based checkerboard microplate method; assay type: functional; in short: as §1
[4] = Synergistic cytotoxicity against mouse L5178 cells expressing human ABCB1 assessed as combination index at ED90 using 15:1 test compound to doxorubicin ratio after 48 hrs by MTT-based checkerboard microplate method; assay type: functional; in short: as §1
[5] = Synergistic cytotoxicity against mouse L5178 cells assessed as combination index at ED50 using 37.5:1 test compound to doxorubicin ratio after 48 hrs by MTT-based checkerboard microplate method; assay type: functional; in short: as §1
HeLa = assay: Antiproliferative activity against human HeLa cells after 72 hrs by MTT assay; assay type: functional, cell-based
In short: (§2)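 Cells grown in MEM with 10% FCS, 1% non-essential amino acids and 1% penicillin-streptomycin. Seeded at 5000 cells/well, exposed to 0.1–30.0 µM compound for 72 h. MTT (5 mg/ml solution) was then added for 4 h, formazan dissolved in DMSO, and absorbance read at 545 nm. Cisplatin served as positive control. IC50 came from sigmoidal dose–response fits (log inhibitor vs normalized response, variable slope).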

[6] = Synergistic cytotoxicity against mouse L5178 cells assessed as combination index at ED90 using 75:1 test compound to doxorubicin ratio after 48 hrs by MTT-based checkerboard microplate method; assay type: functional; in short: as §1
[7] = Cytotoxicity against mouse L5178 cells after 48 hrs by MTT assay; assay type: functional, cell-based; conditions: L5178, 48 h
In short: (§3)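 Parental mouse lymphoma L5178 and the MDR line made by pHa MDR1/A retrovirus transfection, selected with 60 µg/L colchicine. Grown in McCoy's 5A with horse serum at 37°C, 5% CO2. 5 x 10^4 cells/well, serial compound dilutions, 48 h. MTT added to 0.5 mg/mL final for 4 h, then 10% SDS in 0.01 M HCl overnight, OD read at 540 and 630 nm. IC50 taken as median cytotoxic activity (Dm) from control lanes of checkerboard plates, n=2.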

MDA-MB-231 = assay: Antiproliferative activity against human MDA-MB-231 cells after 72 hrs by MTT assay; assay type: functional, cell-based; conditions: MDA-MB-231, 72 h; in short: as §2
[8] = Synergistic cytotoxicity against mouse L5178 cells expressing human ABCB1 assessed as combination index at ED75 using 30:1 test compound to doxorubicin ratio after 48 hrs by MTT-based checkerboard microplate method; assay type: functional; in short: as §1
[9] = Synergistic cytotoxicity against mouse L5178 cells expressing human ABCB1 assessed as combination index at ED75 using 7.5:1 test compound to doxorubicin ratio after 48 hrs by MTT-based checkerboard microplate method; assay type: functional; in short: as §1
[10] = Synergistic cytotoxicity against mouse L5178 cells assessed as combination index at ED50 using 300:1 test compound to doxorubicin ratio after 48 hrs by MTT-based checkerboard microplate method; assay type: functional; in short: as §1
[11] = Synergistic cytotoxicity against mouse L5178 cells expressing human ABCB1 assessed as combination index at ED50 using 7.5:1 test compound to doxorubicin ratio after 48 hrs by MTT-based checkerboard microplate method; assay type: functional; in short: as §1
[12] = Synergistic cytotoxicity against mouse L5178 cells assessed as combination index at ED75 using 600:1 test compound to doxorubicin ratio after 48 hrs by MTT-based checkerboard microplate method; assay type: functional; in short: as §1
[13] = Synergistic cytotoxicity against mouse L5178 cells assessed as combination index at ED75 using 37.5:1 test compound to doxorubicin ratio after 48 hrs by MTT-based checkerboard microplate method; assay type: functional; in short: as §1
[14] = Synergistic cytotoxicity against mouse L5178 cells expressing human ABCB1 assessed as combination index at ED90 using 60:1 test compound to doxorubicin ratio after 48 hrs by MTT-based checkerboard microplate method; assay type: functional; in short: as §1
[15] = Synergistic cytotoxicity against mouse L5178 cells assessed as combination index at ED90 using 600:1 test compound to doxorubicin ratio after 48 hrs by MTT-based checkerboard microplate method; assay type: functional; in short: as §1
MCF7 = assay: Antiproliferative activity against human MCF7 cells after 72 hrs by MTT assay; assay type: functional, cell-based; conditions: MCF7, 72 h; in short: as §2
[16] = Synergistic cytotoxicity against mouse L5178 cells expressing human ABCB1 assessed as combination index at ED75 using 60:1 test compound to doxorubicin ratio after 48 hrs by MTT-based checkerboard microplate method; assay type: functional; in short: as §1
[17] = Synergistic cytotoxicity against mouse L5178 cells expressing human ABCB1 assessed as combination index at ED50 using 15:1 test compound to doxorubicin ratio after 48 hrs by MTT-based checkerboard microplate method; assay type: functional; in short: as §1
[18] = Synergistic cytotoxicity against mouse L5178 cells assessed as combination index at ED50 using 75:1 test compound to doxorubicin ratio after 48 hrs by MTT-based checkerboard microplate method; assay type: functional; in short: as §1
[19] = Synergistic cytotoxicity against mouse L5178 cells assessed as combination index at ED90 using 300:1 test compound to doxorubicin ratio after 48 hrs by MTT-based checkerboard microplate method; assay type: functional; in short: as §1
[20] = Synergistic cytotoxicity against mouse L5178 cells assessed as combination index at ED75 using 300:1 test compound to doxorubicin ratio after 48 hrs by MTT-based checkerboard microplate method; assay type: functional; in short: as §1
[21] = Synergistic cytotoxicity against mouse L5178 cells expressing human ABCB1 assessed as combination index at ED75 using 15:1 test compound to doxorubicin ratio after 48 hrs by MTT-based checkerboard microplate method; assay type: functional; in short: as §1
ABCB1 (P-glycoprotein) [22] = molecular target: T1, ABCB1 (P-glycoprotein) (Homo sapiens, UniProt P08183); assay: Inhibition of human ABCB1 expressed in mouse L5178 cells assessed as increase in rhodamine-123 accumulation at 20 uM after 10 mins by flow cytometric analysis relative to control; assay type: cell-based; conditions: mouse L5178 cells expressing human ABCB1, probe rhodamine-123
T1 sequence (P08183 whole entry): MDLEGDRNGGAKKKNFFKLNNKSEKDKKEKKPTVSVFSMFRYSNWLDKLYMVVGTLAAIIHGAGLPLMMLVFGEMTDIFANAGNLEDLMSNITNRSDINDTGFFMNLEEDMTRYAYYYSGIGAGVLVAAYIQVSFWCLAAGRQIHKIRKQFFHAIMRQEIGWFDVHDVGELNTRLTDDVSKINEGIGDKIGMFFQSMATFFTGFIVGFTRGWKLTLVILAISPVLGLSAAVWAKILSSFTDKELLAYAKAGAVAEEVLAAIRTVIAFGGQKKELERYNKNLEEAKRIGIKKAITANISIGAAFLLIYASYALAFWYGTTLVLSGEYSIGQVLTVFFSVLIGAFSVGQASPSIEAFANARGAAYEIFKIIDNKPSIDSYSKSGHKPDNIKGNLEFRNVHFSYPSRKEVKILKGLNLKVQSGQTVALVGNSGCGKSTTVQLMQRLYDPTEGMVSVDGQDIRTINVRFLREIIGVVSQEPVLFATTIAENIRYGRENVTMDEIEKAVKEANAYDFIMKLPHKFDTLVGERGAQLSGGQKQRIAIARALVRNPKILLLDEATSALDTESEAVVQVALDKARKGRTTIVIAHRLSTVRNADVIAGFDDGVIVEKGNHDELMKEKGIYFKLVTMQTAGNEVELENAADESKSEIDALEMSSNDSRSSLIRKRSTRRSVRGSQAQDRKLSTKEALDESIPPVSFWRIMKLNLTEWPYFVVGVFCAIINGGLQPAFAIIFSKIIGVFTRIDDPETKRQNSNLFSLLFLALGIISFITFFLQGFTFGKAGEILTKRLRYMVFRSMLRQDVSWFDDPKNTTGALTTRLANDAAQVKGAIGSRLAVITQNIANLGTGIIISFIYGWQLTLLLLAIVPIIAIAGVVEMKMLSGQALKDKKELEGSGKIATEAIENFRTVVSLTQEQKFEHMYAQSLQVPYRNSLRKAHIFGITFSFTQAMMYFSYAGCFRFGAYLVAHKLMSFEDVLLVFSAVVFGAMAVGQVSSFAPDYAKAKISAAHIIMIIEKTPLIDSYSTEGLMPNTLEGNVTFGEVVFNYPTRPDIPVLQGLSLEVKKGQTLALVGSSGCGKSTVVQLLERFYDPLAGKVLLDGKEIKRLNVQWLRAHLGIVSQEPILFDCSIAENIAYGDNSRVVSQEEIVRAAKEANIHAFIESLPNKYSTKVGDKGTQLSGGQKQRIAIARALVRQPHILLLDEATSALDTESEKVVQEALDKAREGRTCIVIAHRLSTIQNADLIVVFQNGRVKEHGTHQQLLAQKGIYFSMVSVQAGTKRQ
In short: (§4)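 Cells at 2 × 10^6/mL were preincubated 10 min with compound. Rhodamine 123 then added to 5.2 µM final, 20 min at 37 °C. Cells washed twice in PBS, resuspended and read by flow cytometry. Percent inhibition was scaled between MDR-cell accumulation (0%) and parental L5178 accumulation (100%). Controls: 100 nM tariquidar (positive) and 2% DMSO (negative).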

[23] = Synergistic cytotoxicity against mouse L5178 cells assessed as combination index at ED50 using 150:1 test compound to doxorubicin ratio after 48 hrs by MTT-based checkerboard microplate method; assay type: functional; in short: as §1
[24] = Synergistic cytotoxicity against mouse L5178 cells assessed as combination index at ED75 using 75:1 test compound to doxorubicin ratio after 48 hrs by MTT-based checkerboard microplate method; assay type: functional; in short: as §1
[25] = Synergistic cytotoxicity against mouse L5178 cells assessed as combination index at ED90 using 37.5:1 test compound to doxorubicin ratio after 48 hrs by MTT-based checkerboard microplate method; assay type: functional; in short: as §1
ABCB1 (P-glycoprotein) [26] = molecular target: T1, ABCB1 (P-glycoprotein); assay: Inhibition of human ABCB1 expressed in mouse L5178 cells assessed as increase in rhodamine-123 accumulation at 2 uM after 10 mins by flow cytometric analysis relative to control; assay type: cell-based; conditions: mouse L5178 cells expressing human ABCB1, probe rhodamine-123; in short: as §4
[27] = Synergistic cytotoxicity against mouse L5178 cells expressing human ABCB1 assessed as combination index at ED90 using 30:1 test compound to doxorubicin ratio after 48 hrs by MTT-based checkerboard microplate method; assay type: functional; in short: as §1
[28] = Synergistic cytotoxicity against mouse L5178 cells assessed as combination index at ED50 using 600:1 test compound to doxorubicin ratio after 48 hrs by MTT-based checkerboard microplate method; assay type: functional; in short: as §1
SiHa = assay: Antiproliferative activity against human SiHa cells after 72 hrs by MTT assay; assay type: functional, cell-based; in short: as §2
[29] = Synergistic cytotoxicity against mouse L5178 cells expressing human ABCB1 assessed as combination index at ED50 using 30:1 test compound to doxorubicin ratio after 48 hrs by MTT-based checkerboard microplate method; assay type: functional; in short: as §1
[30] = Cytotoxicity against mouse L5178 cells expressing human ABCB1 after 48 hrs by MTT assay; assay type: functional, cell-based; conditions: L5178, 48 h; in short: as §3
[31] = Synergistic cytotoxicity against mouse L5178 cells expressing human ABCB1 assessed as combination index at ED90 using 7.5:1 test compound to doxorubicin ratio after 48 hrs by MTT-based checkerboard microplate method; assay type: functional; in short: as §1

IC50 (HeLa) [µM] | IC50 (MDA-MB-231) [µM] | IC50 (MCF7) [µM] | SMILES | CI [1] | CI [2] | CI [3] | CI [4] | CI [5] | CI [6] | IC50 [7] [µM] | CI [8] | CI [9] | CI [10] | CI [11] | CI [12] | CI [13] | CI [14] | CI [15] | CI [16] | CI [17] | further results
> 30 | > 30 | 22.6 | CCO/N=C1\C=C2[C@H](CC[C@]3(C)[C@@H]([C@@]4(C)OC(C)(C)O[C@@H]4CCC(C)(C)O)CC[C@@]23O)[C@@]2(C)C[C@@H]3OC(C)(C)O[C@@H]3C[C@@H]12 | 0.31 | 1.1 | 0.8 | 0.15 | 0.55 | 0.84 | 35 | 0.23 | 0.14 | 1.09 | 0.18 | 0.95 | 0.58 | 0.41 | 0.89 | 0.35 | 0.57 | CI [18]: 0.59; CI [19]: 1.06; CI [20]: 1.08; CI [21]: 0.16; inhibition at 10 min, 20 µM (ABCB1 (P-glycoprotein) [22]): 78.8%; CI [23]: 0.17; CI [24]: 0.7; CI [25]: 0.6; inhibition at 10 min, 2 µM (ABCB1 (P-glycoprotein) [26]): 17.5%; CI [27]: 0.26; CI [28]: 1.02; IC50 (SiHa): > 30 µM; CI [29]: 0.2; IC50 [30]: 47 µM; CI [31]: 0.12
> 30 | > 30 | > 30 | CC(C)(O)CC[C@H]1OC(C)(C)O[C@]1(C)[C@H]1CC=C2C3=CC(=O)N[C@@H]4C[C@H]5OC(C)(C)O[C@H]5C[C@]4(C)[C@H]3CC[C@@]21C | 0.2 | 0.46 | 0.42 | 0.09 | 0.57 | 0.43 | 63.4 | 0.13 | 0.15 | 0.43 | 0.24 | 0.63 | 0.51 | 0.15 | 0.67 | 0.17 | 0.2 | CI [18]: 0.62; CI [19]: 0.5; CI [20]: 0.46; CI [21]: 0.12; inhibition at 10 min, 20 µM (ABCB1 (P-glycoprotein) [22]): 4.27%; CI [23]: 0.4; CI [24]: 0.52; CI [25]: 0.46; inhibition at 10 min, 2 µM (ABCB1 (P-glycoprotein) [26]): 1.16%; CI [27]: 0.11; CI [28]: 0.58; IC50 (SiHa): > 30 µM; CI [29]: 0.18; IC50 [30]: 72.4 µM; CI [31]: 0.1

SMILES | IC50 (HeLa) [µM] | IC50 (MDA-MB-231) [µM] | IC50 (MCF7) [µM] | CI [1] | CI [2] | CI [3] | CI [4] | CI [5] | CI [6] | IC50 [7] [µM] | CI [8] | CI [9] | CI [10] | CI [11] | CI [12] | CI [13] | CI [14] | CI [15] | CI [16] | CI [17] | further results
CC(C)(O)CC[C@H]1OC(C)(C)O[C@]1(C)[C@H]1CC[C@@]2(O)C3=C/C(=N\OC(C)(C)C)[C@@H]4C[C@H]5OC(C)(C)O[C@H]5C[C@]4(C)[C@H]3CC[C@]12C | 8.43 | 12.4 | 11.1 | 0.38 | 1.26 | 0.91 | 0.25 | 0.58 | 0.8 | 28.1 | 0.29 | 0.2 | 0.91 | 0.3 | 1.3 | 0.63 | 0.53 | 1.7 | 0.44 | 0.66 | CI [18]: 0.56; CI [19]: 1.06; CI [20]: 0.98; CI [21]: 0.23; inhibition at 10 min, 20 µM (ABCB1 (P-glycoprotein) [22]): 112%; CI [23]: 0.24; CI [24]: 0.67; CI [25]: 0.7; inhibition at 10 min, 2 µM (ABCB1 (P-glycoprotein) [26]): 38.8%; CI [27]: 0.36; CI [28]: 1; IC50 (SiHa): 16.1 µM; CI [29]: 0.27; IC50 [30]: 29.1 µM; CI [31]: 0.17

— ChEMBL document CHEMBL4145462, “Nitrogen-containing ecdysteroid derivatives vs. multi-drug resistance in cancer: Preparation and antitumor activity of oximes, oxime ethers and a lactam” (Eur J Med Chem, 2018)
